In the RNAGym collection of RNA variant scans (doi:10.1126/science.aae0568):
Variants at the floor of the assay were thinned out.

B1: tRNA (parent)
chain: GUUCCGUUGGCGUAAUGGUAACGCGUCUCCCUCCUAAGGAGAAGACUGCGGGUUCGAGUCCCGUACGGAACG

Variants of: B1
Experiment: yeast fitness relative to wild type (ratio to wild type); higher = fitter; tRNA-Arg(CCU), competitive growth, 37 C, YPD
How it was run: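 Amplicons of the tRNA-Arg(CCU) gene were sequenced, 100-nucleotide paired-end, from the start population and from each end population of a pooled yeast competition. The competition, in six parallel replicates, lasted 24 hours in YPD at 37°C. Fitness relative to wild type was calculated from changes in genotype frequencies. Genotypes had to have ≥ 100 starting reads, and estimates < 0.5 were set to 0.5.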

Going from G12A C31A A42G A57U U59A to U7A G67A, the yeast fitness rises from at most 0.5 to 0.781.

First: C4A U32C A40U
Second: U8A A37C U53C
The yeast fitness of the first is lower: 0.517 for the first, 0.545 for the second.

Going from C22U C34G to C29U U59C, the yeast fitness rises from 0.597 to 0.868.

U28A C55G C66U and U7G A45U C55A cannot be ordered by yeast fitness: at most 0.5 for the first, at most 0.5 for the second.

Going from C11U A65G to C22U C24U A36C A45G G56C, the yeast fitness falls from 0.935 to at most 0.5.

C5U C11A U54C G63A and U3A A40C U47A G68C cannot be ordered by yeast fitness: at most 0.5 for the first, at most 0.5 for the second.

Compared with A45G C62U, U3C G17A C60A C66U is lower in yeast fitness: 0.968 for the first, at most 0.5 for the second.

Going from G10A U35A A57C to U7A C27A A65U, the yeast fitness rises from at most 0.5 to 0.603.

First: A37G G56A G63A
Second: G68C A69U
The yeast fitness of the first is lower: at most 0.5 for the first, 0.711 for the second.

First: C5A C27U
Second: C24G A43C G52C C55U A69C
The yeast fitness of the first is higher: 0.815 for the first, at most 0.5 for the second.

Going from U28C G39U C49A C55U to U8C U59A, the yeast fitness rises from at most 0.5 to 0.721.

First: C5A U19A C30G
Second: G44C C46G C55U G63A
The yeast fitness of the first is higher: 0.594 for the first, at most 0.5 for the second.

First: C11A U54C A57U
Second: U16A U47A
The yeast fitness of the first is lower: 0.565 for the first, 0.825 for the second.

First: C61U U64A A69G
Second: U35C A57G
The yeast fitness of the first is lower: 0.597 for the first, 0.739 for the second.

C4U C30A G38C C61A and C11G C27A C66A cannot be ordered by yeast fitness: at most 0.5 for the first, at most 0.5 for the second.

First: A36G C60U
Second: U16C A65G
The yeast fitness of the first is lower: 0.793 for the first, 0.95 for the second.

Going from C4U C24A A57G A70C to G12C U19G G25A U59A U64A, the yeast fitness rises from at most 0.5 to 0.623.

First: A43G U64G C66U
Second: C31G A45C
The yeast fitness of the first is lower: 0.544 for the first, 0.864 for the second.

U7C C22A C31U A57C G58A A69G and A14G C49A C61U C62G cannot be ordered by yeast fitness: at most 0.5 for the first, at most 0.5 for the second.

First: C29U C66G
Second: G17A A20G
The yeast fitness of the first is lower: 0.732 for the first, 0.793 for the second.

U3A G41C U53G and C24G C31U A43G A45C U64A cannot be ordered by yeast fitness: at most 0.5 for the first, at most 0.5 for the second.

Compared with U8A C11U A70C, G17C G39C A45G U54A is lower in yeast fitness: 0.622 for the first, at most 0.5 for the second.

U16C G17C C31U A37U and U2G G9A U16G C62U U64C cannot be ordered by yeast fitness: at most 0.5 for the first, at most 0.5 for the second.

Compared with G9A C27U A45C, C4U C5G G10A C24U A36C G56A is lower in yeast fitness: 0.904 for the first, 0.651 for the second.

Going from G6C A42G C46A to U7G G39A C55U U59G G68C, the yeast fitness falls from 0.695 to at most 0.5.

Compared with A20G C55A, U8C C27G C30G C46U C49G is lower in yeast fitness: 0.585 for the first, at most 0.5 for the second.

Compared with A21C A45U G52A C62A, G52C A65U is higher in yeast fitness: at most 0.5 for the first, 0.614 for the second.

First: G9C C29U A36U G67A
Second: A15G G48C C61A
The yeast fitness of the first is higher: 0.501 for the first, at most 0.5 for the second.

Going from A37G A45C C61G A70U to C27G C46U A69C, the yeast fitness rises from at most 0.5 to 0.735.

Compared with A15U G38A, C30A G68A is higher in yeast fitness: 0.635 for the first, 0.862 for the second.

Compared with G10U G17A C24A C61G, A21U C24U G56A is higher in yeast fitness: at most 0.5 for the first, 0.635 for the second.

U32G G58C A65U and C5G G9C A42G U54C U59C cannot be ordered by yeast fitness: at most 0.5 for the first, at most 0.5 for the second.

Compared with C22U U47C G52A, C5U U13A C27G is higher in yeast fitness: at most 0.5 for the first, 0.557 for the second.

Compared with C5G A45C C46U, C24G G38C G50C is lower in yeast fitness: 0.643 for the first, at most 0.5 for the second.

C30A A43U C55G G63C G67C and C4G U28A C31G cannot be ordered by yeast fitness: at most 0.5 for the first, at most 0.5 for the second.

Compared with U16C A42C, A15C C55G A57C is lower in yeast fitness: 0.93 for the first, at most 0.5 for the second.

Going from C5A A15U U64C to C46A C49A, the yeast fitness falls from 0.615 to 0.601.

First: C22G G56A
Second: G51A C55G G68C
The yeast fitness of the first is higher: 1.07 for the first, at most 0.5 for the second.

A14G U35G A40G A57G and A20U U32C G38C A65G cannot be ordered by yeast fitness: at most 0.5 for the first, at most 0.5 for the second.

C5U C22G C29G G68C and A14G C22A C27U C29U G50U U54C G68C cannot be ordered by yeast fitness: at most 0.5 for the first, at most 0.5 for the second.

G6A A20C C55A G68A and G18A G23C C30G A36U C60G cannot be ordered by yeast fitness: at most 0.5 for the first, at most 0.5 for the second.

Going from C30A A70U to C5A C34G, the yeast fitness falls from 1.02 to 0.589.

Compared with G23A C30G C55U G63A, C5G C24G C31U C61A is lower in yeast fitness: 0.582 for the first, at most 0.5 for the second.

Going from U7C A14C A70C to U26A A45G, the yeast fitness rises from 0.594 to 0.882.

C4A C27U U32C G48C and A15C A21G C22U A57U cannot be ordered by yeast fitness: at most 0.5 for the first, at most 0.5 for the second.

C27G A45U C55A G56A and A21C A36U C46U cannot be ordered by yeast fitness: at most 0.5 for the first, at most 0.5 for the second.

First: U8A C22G A43U G52A U54C G56U U64C
Second: C46U G51C A70C
The yeast fitness of the first is lower: at most 0.5 for the first, 0.504 for the second.

Compared with C24U A40G G58C, C5G C29A U59A is lower in yeast fitness: 0.579 for the first, at most 0.5 for the second.

A37G C55A G58C G68C and C31U C34A A36G G38C G51A cannot be ordered by yeast fitness: at most 0.5 for the first, at most 0.5 for the second.

Going from G12A U26A A70U to G12A A70C, the yeast fitness rises from 0.523 to 0.936.

U8C C27U C62G and C4G C30A G67A cannot be ordered by yeast fitness: at most 0.5 for the first, at most 0.5 for the second.

C4G C5G C11U G56A C61A and A37U A40U G56C A69U cannot be ordered by yeast fitness: at most 0.5 for the first, at most 0.5 for the second.

Compared with C24G C46U C49G G51C C66G, C11U C29U A45C C60G A65C is lower in yeast fitness: 0.639 for the first, at most 0.5 for the second.

G17C C22U C29G G51C and U7A C49U U59C C62G cannot be ordered by yeast fitness: at most 0.5 for the first, at most 0.5 for the second.

Going from U35C A45C C49A to A15G C55G, the yeast fitness rises from at most 0.5 to 0.641.

First: G17C C30G
Second: G6A U28A G68A
The yeast fitness of the first is higher: 0.581 for the first, 0.533 for the second.

First: G18A A21C G23U U32A A42U G48C
Second: C62U A69C
The yeast fitness of the first is lower: at most 0.5 for the first, 1.02 for the second.

First: C29U C31U A70G
Second: U2G C11G G12A A20U C30G C49G U53G
The yeast fitness of the first is higher: 0.726 for the first, at most 0.5 for the second.

Compared with G6A A36U C66U G67A, G25C A36C is higher in yeast fitness: at most 0.5 for the first, 0.718 for the second.

Going from A20C U26G A36C G38U to G38A G67U, the yeast fitness rises from at most 0.5 to 0.803.

Going from G23A C62A to U2A A21C C29U G51A, the yeast fitness rises from 0.516 to 0.574.

C22U G58C C61A and C24G U47C U53G U54A G58C cannot be ordered by yeast fitness: at most 0.5 for the first, at most 0.5 for the second.

Going from A20C C24A C29G C34G G56A A65G A69C to U2C G12A A15G, the yeast fitness falls from 0.856 to at most 0.5.

First: C33A C49U C62G
Second: G12A U13A A14G A21G C33U C62G
The yeast fitness of the first is higher: 0.735 for the first, at most 0.5 for the second.

First: G10A C61G
Second: A20C A21G A70C
The yeast fitness of the first is lower: at most 0.5 for the first, 0.803 for the second.

First: A20G A70C
Second: G9A C55U A70U
The yeast fitness of the first is higher: 0.994 for the first, 0.623 for the second.

Compared with C46U U53C A70U, G6C G17C C27U A40U C60U is lower in yeast fitness: 0.608 for the first, at most 0.5 for the second.

U26A C31G A36U U54C C55G and C4G C11G C46U U59C C62G A65U cannot be ordered by yeast fitness: at most 0.5 for the first, at most 0.5 for the second.

Going from G12A U28C C31U G52A G56C to U2G C34G A43C, the yeast fitness rises from at most 0.5 to 0.552.

First: C24U A43C A57C
Second: A21U U26A U54A G63C A65C
The yeast fitness of the first is lower: at most 0.5 for the first, 0.554 for the second.

Compared with U7C A43C A57G U59C A70G, C11U U13A C62U is higher in yeast fitness: at most 0.5 for the first, 0.721 for the second.

Compared with C5A A14G A20U A37C C49A C66A, C4A G23C C49U G58A A69C is higher in yeast fitness: at most 0.5 for the first, 0.535 for the second.

G18A U28A A42G A45C and U35A A40U G41C C49A cannot be ordered by yeast fitness: at most 0.5 for the first, at most 0.5 for the second.

U2C A21C C30A C62U A70U and C24G A65U G68A cannot be ordered by yeast fitness: at most 0.5 for the first, at most 0.5 for the second.

Compared with G10A A42U U59A, A20C C30A C33U C34U C49A is higher in yeast fitness: at most 0.5 for the first, 0.733 for the second.

First: A20C U32A A37U
Second: A65C A69G A70U
The yeast fitness of the first is lower: at most 0.5 for the first, 0.519 for the second.

First: C5G U8G
Second: A37G G56A C62A A70G
The yeast fitness of the first is higher: 0.527 for the first, at most 0.5 for the second.

U32C G39C C55U and A20U C24G C55A cannot be ordered by yeast fitness: at most 0.5 for the first, at most 0.5 for the second.

Going from C5A A20U C29A G68A to U2G C11U A15U U47A, the yeast fitness rises from at most 0.5 to 0.578.

A20C A37C C49G and G9A C33A C46A G56C cannot be ordered by yeast fitness: at most 0.5 for the first, at most 0.5 for the second.

First: U19G G58C
Second: U16A C33G C66G
The yeast fitness of the first is higher: 1.03 for the first, at most 0.5 for the second.

C11U G18A G23A A36U G48C and U13C U16G G25C cannot be ordered by yeast fitness: at most 0.5 for the first, at most 0.5 for the second.

Compared with G6A C22A U35A C49G G63C, C4G A45G C62A is higher in yeast fitness: at most 0.5 for the first, 0.554 for the second.

Work on G50A G56C G63A yielded a yeast fitness of 0.561.
